In ChEMBL document CHEMBL3124758, “Toward new classes of potent antibiotics: synthesis and antimicrobial activity of novel metallosaldach-imidazolium salts” (2014):
≈ marks a conversion by molar mass, not a printed value. Calls of active or inactive are those of the source. The rule behind the calls is not given here.

Columns and labels:
[1] = test system: Candida albicans; test: Antifungal activity against Candida albicans NCIM 3100 after 72 hrs by broth micro-dilution method; assay type: functional
Method in brief: (§1)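 Aqueous compound solutions, 2.5 to 20 mg/mL, 100 µL per 4 mm well in nutrient agar seeded from nutrient broth culture (1 cm3 broth with 9 cm3 agar at 45 °C). Plates incubated 72 h at 28 °C and clear-zone diameter measured. MIC taken from inhibition at four concentration levels. Duplicate, repeated twice, modal values. Amphotericin B standard.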

[2] = test system: Aspergillus flavus; test: Antifungal activity against Aspergillus flavus after 72 hrs by broth micro-dilution method; assay type: functional; method in brief: as §1
[3] = test system: Bacillus subtilis; test: Antibacterial activity against Bacillus subtilis after 72 hrs by broth micro-dilution method; assay type: functional
Method in brief: (§2)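 Compounds dissolved in H2O and tested at 2.5, 5, 10 and 20 mg/mL. Each strain was seeded in 1 cm3 nutrient broth, mixed with 9 cm3 melted (45 °C) nutrient agar and poured; 4 mm wells were cut. 100 µL compound solution per well, incubated 72 h at 37 °C, and inhibition zone diameter measured. MIC derived from % inhibition at the four levels. Duplicate, repeated twice; modal values. Ampicillin reference.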

[4] = test system: Staphylococcus aureus; test: Antibacterial activity against Staphylococcus aureus ATCC 25923 after 72 hrs by broth micro-dilution method; assay type: functional; conditions: ATCC 25923, 72 h; method in brief: as §2
[5] = test system: Escherichia coli; test: Antibacterial activity against Escherichia coli ATCC 25922 after 72 hrs by broth micro-dilution method; conditions: ATCC 25922, 72 h
[6] = test system: Pseudomonas aeruginosa; test: Antibacterial activity against Pseudomonas aeruginosa ATCC 27853 after 72 hrs by broth micro-dilution method; conditions: ATCC 27853, 72 h

SMILES	MIC ([1]; NCIM 3100, 72 h) [µg/mL]	MIC [2]	MIC [3] [µg/mL]	MIC [4] [µg/mL]	MIC [5] [µg/mL]	MIC [6] [µg/mL]	MIC [1]
Cc1[nH]cc[n+]1Cc1ccc(O)c(/C=N/[C@@H]2CCCC[C@H]2/N=C/c2cc(C[n+]3cc[nH]c3C)ccc2O)c1.[Cl-].[Cl-] (relative stereo)	> 250	inactive	17.5	17.6	17.1	> 10000	
Cc1[nH]cc[n+]1Cc1cc(/C=N/[C@@H]2CCCC[C@H]2/N=C/c2cc(C[n+]3cc[nH]c3C)cc(C(C)(C)C)c2O)c(O)c(C(C)(C)C)c1.[Cl-].[Cl-] (relative stereo)	55.5	inactive	12.1	14.9	13.3	> 10000	
CCn1cc[n+](Cc2ccc(O)c(/C=N/[C@@H]3CCCC[C@H]3/N=C/c3cc(C[n+]4ccn(CC)c4)ccc3O)c2)c1.[Cl-].[Cl-] (relative stereo)	> 250	inactive	15.2	> 250	> 250	> 10000	
CCn1cc[n+](Cc2cc(/C=N/[C@@H]3CCCC[C@H]3/N=C/c3cc(C[n+]4ccn(CC)c4)cc(C(C)(C)C)c3O)c(O)c(C(C)(C)C)c2)c1.[Cl-].[Cl-] (relative stereo)	> 250	inactive	16	18.4	> 250	> 10000	
CCCCn1cc[n+](Cc2cc(/C=N/[C@@H]3CCCC[C@H]3/N=C/c3cc(C[n+]4ccn(CCCC)c4)cc(C(C)(C)C)c3O)c(O)c(C(C)(C)C)c2)c1.[Cl-].[Cl-] (relative stereo)	85.2	inactive	16.4	16	12.2	> 5000	
CC1(C)S[C@@H]2[C@H](NC(=O)[C@H](N)c3ccccc3)C(=O)N2[C@H]1C(=O)O [AMPICILLIN]		inactive	20 (≈ 57.2 µM)	12.5 (≈ 35.8 µM)	15 (≈ 42.9 µM)	> 1000	inactive
C[C@@H]1[C@H](O)[C@@H](C)/C=C/C=C/C=C/C=C/C=C/C=C/C=C/[C@H](O[C@@H]2O[C@H](C)[C@@H](O)[C@H](N)[C@@H]2O)C[C@@H]2O[C@](O)(C[C@@H](O)C[C@@H](O)[C@H](O)CC[C@@H](O)C[C@@H](O)CC(=O)O[C@H]1C)C[C@H](O)[C@H]2C(=O)O [AMPHOTERICIN B]	80 (≈ 86.6 µM)	40 µg/mL (≈ 43.3 µM)					
CCCCn1cc[n+](Cc2ccc(O)c(/C=N/[C@@H]3CCCC[C@H]3/N=C/c3cc(C[n+]4ccn(CCCC)c4)ccc3O)c2)c1.[Cl-].[Cl-] (relative stereo)	> 250	inactive	11.2	16.2	16.7	> 5000	
